# Laboratory results published in paper PMC10644204 (Pharmacology Research & Perspectives, 2023).
# “And” between values parts separate entries of the source, which are not always exact repeats. Equal entries are not always repeated. “Also recorded” adds a separate entry of the source. Where two headings read alike, the source gives them in different places.
# Columns and labels:
# [1] = system: healthy participants and people living with HIV‐1; details: short-term administration; cited from earlier work
# [2] = Plasma pharmacokinetics, part 2 main QTc study; type: in vivo, human; details: for Cτ, geometric mean (%CVb): moderate-fat meal, Day 7, n = 40
# Procedure, shortened: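 Moderate-fat meal 30 min before each dose. Plasma sampled predose on Days 1, 5, 6 and 7, and on Day 7 at 0.5–24 h postdose. Test compound assayed by validated UHPLC-MS/MS (3.00–1000 ng mL−1).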
# [3] = GSK'254 200 mg QD, healthy participants, previous studies; cited from earlier work
# healthy participants [4] = type: in vivo, human
# dogs = details: single dose of GSK'254 17 mg kg^−1, cited from earlier work
# [5] = GSK'254 200 mg QD, treatment-naive people living with HIV-1; cited from earlier work
# HIV‐1 = details: GSK'254 200 mg QD, treatment-naive people living with HIV-1, phase IIa; cited from earlier work
# healthy participants [6] = assay: Concentration-QTc analysis; type: in vivo, human
# Procedure, shortened: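 Part 2: 12-lead ECGs extracted from continuous Holter recordings at baseline (Day −1; −45, −30, −15 min predose Day 1) and on Day 7 predose and 0.5–24 h postdose. ECGs taken before PK blood draws. QTcF by Fridericia. Mixed-effects model of ΔQTcF on plasma test compound concentration, with centred baseline QTcF, treatment and time fixed, and per-participant random slope and intercept.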
# healthy participants [7] = assay: Safety assessments; type: in vivo, human; details: both GSK'254 doses, short-term administration, all AEs mild in intensity
# Procedure, shortened: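 Part 2 healthy participants confined from Day −2 of period 1 to Day 9 of period 4. […] AEs monitored throughout, recording duration, severity, causality and outcome, alongside safety ECGs, laboratory tests, physical examination and vital signs.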
# [8] = GSK'254 500 mg QD, 24 h post-dose
structure (smiles),measurement,setting,value
C=C(C)[C@@H]1CC[C@]2(NCCN3CCS(=O)(=O)CC3)CC[C@]3(C)[C@H](CC[C@@H]4[C@@]5(C)CC=C(C6=CC[C@@](CF)(C(=O)O)CC6)C(C)(C)[C@@H]5CC[C@]43C)[C@@H]12 [GSK'254],Tolerability,[1],generally well tolerated
same,AUC,"[2]; human, plasma, oral, 100 mg",13800 ng·h/mL
same,AUC,"[2]; human, plasma, oral, 500 mg",67500 ng·h/mL
same,Cmax,"[2]; human, plasma, oral, 500 mg",4260 ng/mL
same,"Cτ, geometric mean (%CVb)","[2]; part 2, GSK'254 100 mg QD 7 days",460 ng mL^−1 and 460 (40.3) ng mL^−1
same,"Cτ, geometric mean (%CVb)","[2]; part 2, GSK'254 500 mg QD 7 days",2140 ng mL^−1 and 2140 (46.6) ng mL^−1
same,Geometric mean steady-state exposure values with GSK'254 500 mg relative to GSK'254 100 mg,"[2]; part 2, QD 7 days",~ 5 fold
same,Geometric mean Cmax,[3],1040 to 1780 ng/mL
same,"Clinically relevant effects on cardiac parameters (QTc prolongation, HR, cardiac conduction)",healthy participants [4]; GSK'254 100 mg QD,"No clinically relevant effects on cardiac parameters; also recorded: No clinically relevant effects on QTc prolongation, HR, or cardiac conduction"
same,Observations of ΔQTcF >30 ms,healthy participants [4]; GSK'254 100 mg QD,no participants
same,Outliers in HR changes (HR >100 bpm with a >25% increase in ΔHR),healthy participants [4]; GSK'254 100 mg QD,one participant at one time point
same,Reports of QTcF >450 to ≤480 ms,healthy participants [4]; GSK'254 100 mg QD,one participant (one time point)
same,"LS mean ΔΔHR, lowest across time points","healthy participants [4]; GSK'254 100 mg QD, 0.5 h post-dose, Day 7",−0.2 (−2.17–1.67) bpm
same,"LS mean ΔΔHR, highest across time points","healthy participants [4]; GSK'254 100 mg QD, 24 h post-dose, Day 7",2.6 (0.70–4.53) bpm
same,"ΔΔQTcF, LS mean (90% CI)","healthy participants [4]; GSK'254 100 mg QD, Day 7, 0.5 h","1.0 (−1.60, 3.59) ms"
same,"ΔΔQTcF, LS mean (90% CI)","healthy participants [4]; GSK'254 100 mg QD, Day 7, 1 h","0.6 (−2.06, 3.33) ms"
same,"ΔΔQTcF, LS mean (90% CI)","healthy participants [4]; GSK'254 100 mg QD, Day 7, 2 h","1.7 (−1.27, 4.73) ms"
same,"ΔΔQTcF, LS mean (90% CI)","healthy participants [4]; GSK'254 100 mg QD, Day 7, 3 h","1.5 (−1.45, 4.51) ms"
same,"ΔΔQTcF, LS mean (90% CI)","healthy participants [4]; GSK'254 100 mg QD, Day 7, 4 h","1.0 (−1.59, 3.54) ms"
same,"ΔΔQTcF, LS mean (90% CI)","healthy participants [4]; GSK'254 100 mg QD, Day 7, 4.5 h","1.0 (−1.73, 3.82) ms"
same,"ΔΔQTcF, LS mean (90% CI)","healthy participants [4]; GSK'254 100 mg QD, Day 7, 5 h","0.2 (−2.44, 2.80) ms"
same,"ΔΔQTcF, LS mean (90% CI)","healthy participants [4]; GSK'254 100 mg QD, Day 7, 6 h","1.7 (−1.58, 4.97) ms"
same,"ΔΔQTcF, LS mean (90% CI)","healthy participants [4]; GSK'254 100 mg QD, Day 7, 8 h","−0.8 (−3.54, 1.90) ms"
same,"ΔΔQTcF, LS mean (90% CI)","healthy participants [4]; GSK'254 100 mg QD, Day 7, 10 h","0.2 (−2.30, 2.65) ms"
same,"ΔΔQTcF, LS mean (90% CI)","healthy participants [4]; GSK'254 100 mg QD, Day 7, 12 h","0.5 (−2.43, 3.35) ms"
same,"ΔΔQTcF, LS mean (90% CI)","healthy participants [4]; GSK'254 100 mg QD, Day 7, 24 h","0.1 (−2.66, 2.76) ms"
same,"ΔΔQTcF, LS mean (90% CI)","healthy participants [4]; GSK'254 100 mg QD, Day 7, […]","1.4 (−1.30, 4.13) ms"
same,"ΔΔQTcF, LS mean (90% CI)","healthy participants [4]; GSK'254 100 mg QD, Day 7, pre-dose","1.4 (−0.88, 3.77) ms"
same,Maximum LS mean ΔΔQTcF,"healthy participants [4]; GSK'254 100 mg QD, at 2 and 6 h post-dose on Day 7",1.7 ms
same,Upper bound of the 90% CI of LS mean ΔΔQTcF,"healthy participants [4]; GSK'254 100 mg QD, through 24 h post-dose on Day 7",< 10 ms
same,Observations of ΔQTcF >30 ms,healthy participants [4]; GSK'254 500 mg QD,two participants (three time points)
same,Outliers in HR changes (HR >100 bpm with a >25% increase in ΔHR),healthy participants [4]; GSK'254 500 mg QD,one participant at one time point
same,Reports of QTcF >450 to ≤480 ms,healthy participants [4]; GSK'254 500 mg QD,one participant (one time point)
same,Largest LS mean ΔΔHR,"healthy participants [4]; GSK'254 500 mg QD, 10 h post-dose on Day 7",5.1 bpm
same,"LS mean placebo-corrected change from baseline in PR, lowest across post-dose time points",healthy participants [4]; [8],−1.8 (−4.00–0.36) ms
same,"LS mean placebo-corrected change from baseline in QRS, maximum value",healthy participants [4]; [8],1.4 ms
same,"ΔΔQTcF, LS mean (90% CI)","healthy participants [4]; GSK'254 500 mg QD, Day 7, 0.5 h","7.2 (4.59, 9.83) ms"
same,"ΔΔQTcF, LS mean (90% CI)","healthy participants [4]; GSK'254 500 mg QD, Day 7, 1 h","4.1 (1.34, 6.79) ms"
same,"ΔΔQTcF, LS mean (90% CI)","healthy participants [4]; GSK'254 500 mg QD, Day 7, 2 h","6.5 (3.46, 9.55) ms"
same,"ΔΔQTcF, LS mean (90% CI)","healthy participants [4]; GSK'254 500 mg QD, Day 7, 3 h","8.1 (5.06, 11.09) ms"
same,"ΔΔQTcF, LS mean (90% CI)","healthy participants [4]; GSK'254 500 mg QD, Day 7, 4 h","8.6 (6.03, 11.22) ms"
same,"ΔΔQTcF, LS mean (90% CI)","healthy participants [4]; GSK'254 500 mg QD, Day 7, 4.5 h","10.6 (7.75, 13.38) ms"
same,"ΔΔQTcF, LS mean (90% CI)","healthy participants [4]; GSK'254 500 mg QD, Day 7, 5 h","9.6 (6.92, 12.24) ms"
same,"ΔΔQTcF, LS mean (90% CI)","healthy participants [4]; GSK'254 500 mg QD, Day 7, 6 h","8.6 (5.27, 11.89) ms"
same,"ΔΔQTcF, LS mean (90% CI)","healthy participants [4]; GSK'254 500 mg QD, Day 7, 8 h","8.1 (5.34, 10.85) ms"
same,"ΔΔQTcF, LS mean (90% CI)","healthy participants [4]; GSK'254 500 mg QD, Day 7, 10 h","8.6 (6.14, 11.15) ms"
same,"ΔΔQTcF, LS mean (90% CI)","healthy participants [4]; GSK'254 500 mg QD, Day 7, 12 h","6.0 (3.07, 8.89) ms"
same,"ΔΔQTcF, LS mean (90% CI)","healthy participants [4]; GSK'254 500 mg QD, Day 7, 24 h","7.7 (4.94, 10.45) ms"
same,"ΔΔQTcF, LS mean (90% CI)","healthy participants [4]; GSK'254 500 mg QD, Day 7, […]","9.2 (6.44, 11.93) ms"
same,"ΔΔQTcF, LS mean (90% CI)","healthy participants [4]; GSK'254 500 mg QD, Day 7, pre-dose","7.1 (4.74, 9.46) ms"
same,"LS mean placebo-corrected change from baseline in PR, highest across post-dose time points","healthy participants [4]; GSK'254 500 mg QD, […] post-dose",3.2 (0.86–5.57) ms
same,Maximum LS mean ΔΔQTcF,"healthy participants [4]; GSK'254 500 mg QD, at 4.5 h post-dose on Day 7",10.6 ms and 10.6 (7.75–13.38) ms
same,Clinically relevant effects on heart rate or cardiac conduction (PR and QRS intervals),healthy participants [4]; both GSK'254 doses (100 and 500 mg QD),Neither GSK'254 dose had clinically relevant effects on heart rate or cardiac conduction; also recorded: neither GSK'254 dose had a clinically relevant effect on cardiac conduction (PR and QRS intervals) or HR
same,Maximum concentration,dogs; dog,7960 ng/mL
same,QT interval effects,"dogs; dogs, telemetry",minimal QT interval effects were observed in one dog
same,Geometric mean Cmax,[5],1860 ng/mL
same,Mean reduction from baseline in HIV-1 RNA,HIV‐1,2 log10 copies/mL
same,Treatment effect-specific intercept of the concentration-QTc model,healthy participants [6]; Day 7,0.61 ms
same,Model-predicted ΔΔQTcF at geometric mean GSK'254 Cmax,healthy participants [6]; GSK'254 100 mg,2.72 ms
same,Model-predicted ΔΔQTcF at geometric mean GSK'254 Cmax,healthy participants [6]; GSK'254 500 mg,11.49 ms
same,Estimated population slope of the concentration-QTc model,"healthy participants [6]; ΔΔQTcF vs GSK'254 plasma concentration, Day 7",0.0025 ms per ng mL^−1
same,Tolerability,healthy participants [7],generally well tolerated
